This note sets out measurements from PMC10088587 (Archives of Microbiology, 2023).

The CC50 is the concentration giving 50% cytotoxicity. Read a high CC50 as better tolerance by the cells. A word on the EC50: it is the concentration at which the effect is half-maximal. Higher therefore signals a need for much substance.

Molecules are shown by their SMILES. In brackets after ≈: the same amount, converted by molar mass. Structures can show the parent of a compound that is named as a salt.

One data set can be described thus: Cytotoxicity assay. Format: cell-based. The note with it: dog, MDCK cells. The method in brief: (§1)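 MDCK cells seeded at 3×10^4/well in 10% FBS and grown 24 h at 37 °C to semi-confluency. Exposed 48 h to twofold dilutions of test compound (2.5 to 0.001 mg/ml), 4 wells per dilution. MTT for 2–3 h at 37 °C in the dark, formazan dissolved in DMSO, OD read at 540 nm, viability taken as % of untreated control. CC50 read from dose-response curves.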

The subject of data set [1] is influenza A/PR/8/34 (H1N1) virus. Format: cell-based.
Data set [2] in a line: Critical micelle concentration. Format: physicochemical.
The subject of data set [3] is MDCK cells. Description: Cytotoxicity assay. Format: cell-based. The note with it: 48 h, MTT; for NCTC (EC50): NCTC was selected as EC50 (HA test). The essentials: as §1
For data set [4], the system named is H1N1-induced apoptosis in MDCK cells. Format: cell-based.
The test system of data set [5] is MDCK cells. Format: cell-based.
Data set [6] addresses virus surface HA glycoprotein (Influenza A virus, UniProt P03452). Description: Hemagglutination inhibition assay. Format: biochemical. The note with it: twofold dilutions from CC50, 4 HA unit of virus, 1% cRBC.

Chain of virus surface HA glycoprotein (P03452 18-342 limits assumed): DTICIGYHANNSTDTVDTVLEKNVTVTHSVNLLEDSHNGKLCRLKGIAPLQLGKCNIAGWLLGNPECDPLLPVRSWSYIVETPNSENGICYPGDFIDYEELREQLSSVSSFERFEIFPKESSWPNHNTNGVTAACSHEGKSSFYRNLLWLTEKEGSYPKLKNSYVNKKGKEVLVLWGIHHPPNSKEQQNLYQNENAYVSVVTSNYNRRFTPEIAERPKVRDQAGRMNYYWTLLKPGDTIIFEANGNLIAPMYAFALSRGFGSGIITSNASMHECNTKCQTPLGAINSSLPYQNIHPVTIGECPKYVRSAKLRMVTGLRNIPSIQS
Chain of virus surface HA glycoprotein (P03452 344-565 limits assumed): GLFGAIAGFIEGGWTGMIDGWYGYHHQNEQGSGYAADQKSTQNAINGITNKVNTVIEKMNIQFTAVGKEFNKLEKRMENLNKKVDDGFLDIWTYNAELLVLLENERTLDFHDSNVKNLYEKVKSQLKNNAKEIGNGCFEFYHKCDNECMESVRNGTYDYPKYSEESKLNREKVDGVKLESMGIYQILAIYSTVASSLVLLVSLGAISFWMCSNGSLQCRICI

In the data set “Cytotoxicity assay”, `NC12CC3CC(CC(C3)C1)C2` [Ama, amantadine hydrochloride, reference compound] showed a cytotoxic concentration (CC50) at 48 h of 197 ± 1.5 µg/mL and an EC50 at 48 h of 98.5 µg/mL. The “Log HA decrement (mean ± SD), Co-pen” value in data set [1] came to 7 logs.
For the compound `CCCCCCCCCCCCCCCC[N+](C)(C)CCCCCC[N+](C)(C)CCCCCCCCCCCCCCCC.[Br-].[Br-]` [GSA, Hexamethylene-1,6-bis(N,N-dimethyl-N-hexadecylammonium bromide)], the “CMC (critical micelle concentration)” value in data set [2] was found to be 0.034. Besides, in the data set with MDCK cells [3], the CC50 was found to be 7.7 ± 0.0 µg/mL and the “NCTC (EC50)” value was found to be 2.6 ± 1.7 µg/mL. The “Log HA decrement (mean ± SD), Co-pen” value in data set [1] was 6.5 logs. The “Apoptosis evaluation (%), Q4 healthy cells” value in data set [4] came out at 54.85%.
Turning to `CCCCCCCCCCCC[N+](C)(C)CCCNCCC[N+](C)(C)CCCCCCCCCCCC.[Br-].[Br-]` [GSB, 4-aza-1,7-heptane-bis(N,N-dimethyl-N-dodecylammonium bromide)], in data set [2], the “CMC (critical micelle concentration)” value is 1.047. In addition, in the data set on MDCK cells [3], the CC50 amounted to 1.9 ± 0.1 µg/mL and the “NCTC (EC50)” value worked out at 0.7 ± 0.3 µg/mL. Besides, in data set [4], the “Apoptosis evaluation (%), Q2 late apoptosis” value is given as 49.50%.
Regarding `CCCCCCCCCCCC[N+](C)(C)CCCCCCCCCC[N+](C)(C)CCCCCCCCCCCC.[Br-].[Br-]` [GSC, Decamethylene-1,10-bis(N,N-dimethyl-N-dodecylammonium bromide)], the “CMC (critical micelle concentration)” value in data set [2] is given as 0.63. Also, in the data set on MDCK cells [3], the CC50 turned out to be 4.0 ± 0.0 µg/mL and the “NCTC (EC50)” value amounted to 1.2 ± 0.6 µg/mL. In data set [1], the “Log HA decrement (mean ± SD), Co-pen” value stood at 6.5 logs and the “Log HA decrement (mean ± SD), Pre-pen” value worked out at 4.5 logs. The “Apoptosis evaluation (%), Q4 healthy cells” value in the data set with MDCK cells [5] was determined as 37.500 ± 9.900%. The “Apoptosis evaluation (%), Q4 healthy cells” value in data set [4] was found to be 37.50%.
In the case of `CCCCCCCCCCCC[N+](C)(C)CCOCC[N+](C)(C)CCCCCCCCCCCC.[Br-].[Br-]` [GSD, 3-oxa-1,5-pentane-bis(N,N-dimethyl-N-dodecylammonium bromide)], in data set [2], the “CMC (critical micelle concentration)” value stood at 1.047. In addition, in the data set with MDCK cells [3], the CC50 was found to be 4.9 ± 0.1 µg/mL and the “NCTC (EC50)” value worked out at 1.7 ± 0.6 µg/mL. Also, in data set [1], the “Log HA decrement (mean ± SD), Post-pen” value came out at 5.5 logs. The “Apoptosis evaluation (%), Q2 late apoptosis” value in data set [4] worked out at 46.70%.
Regarding `CCCCCCCCCCCC[N+](C)(C)CCCCCC[N+](C)(C)CCCCCCCCCCCC.[Br-].[Br-]` [GSE, Hexamethylene-1,6-bis (N,N-dimethyl-N-dodecylammonium bromide)], in data set [2], the “CMC (critical micelle concentration)” value was determined as 0.98. In the data set with MDCK cells [3], the half-maximal cytotoxic concentration (CC50) is 3.4 ± 0.0 µg/mL and the “NCTC (EC50)” value came to 0.9 ± 0.5 µg/mL. Besides, in data set [4], the “Apoptosis evaluation (%), Q3 early apoptosis” value is given as 54.10%.
As for `CCCCCCCCCCCCCCCC[N+](C)(C)CCCCCCCCCC[N+](C)(C)CCCCCCCCCCCCCCCC.[Br-].[Br-]` [GSF, Decamethylene-1,10-bis(N,N-dimethyl-N-hexadecylammonium bromide)], in data set [2], the “CMC (critical micelle concentration)” value stood at 0.032. Moreover, in the data set with MDCK cells [3], the CC50 is 8.8 ± 0.0 µg/mL and the “NCTC (EC50)” value was 1.7 ± 0.5 µg/mL. The “Apoptosis evaluation (%), Q4 healthy cells” value with MDCK cells [5] is 82.950 ± 8.132%. Moreover, in data set [4], the “Apoptosis evaluation (%), Q4 healthy cells” value stood at 70.50%.
Take `CCCCCCCCCCCCCCCC[N+](C)(C)CCCCCCCCCCCC[N+](C)(C)CCCCCCCCCCCCCCCC.[Br-].[Br-]` [GSG, Dodecamethylene-1,12-bis(N,N-dimethyl-N-hexadecylammonium bromide)]: the “CMC (critical micelle concentration)” value in data set [2] was found to be 0.022. Besides, in the data set with MDCK cells [3], the CC50 is 11.9 ± 0.0 µg/mL and the “NCTC (EC50)” value was determined as 1.7 ± 1.3 µg/mL. In data set [4], the “Apoptosis evaluation (%), Q4 healthy cells” value came to 70.10%.
Taken in the same sequence, the figures for `CCCCCCCCCCCCCCCC[N+](C)(C)Cc1ccc(C[N+](C)(C)CCCCCCCCCCCCCCCC)cc1.[Br-].[Br-]` [GSH, 1,4-phenylene-bis(methylene)bis (N,N-dimethyl-N-hexadecylammonium bromide)] were 0.48, 522.2 ± 0.0 µg/mL, 36.7 ± 28.6 µg/mL and 68.05%.
As for `CCCCCCCCCCCCCCCCCC[N+](C)(C)CCCCCCCCCC[N+](C)(C)CCCCCCCCCCCCCCCCCC.[Br-].[Br-]` [GSI, Decamethylene-1,10-bis(N,N-dimethyl-N-octadecylammonium bromide)], the “CMC (critical micelle concentration)” value in data set [2] is reported as 0.0213. Moreover, in the data set on MDCK cells [3], the CC50 is 16.4 ± 0.0 µg/mL and the “NCTC (EC50)” value stood at 2.6 ± 1.5 µg/mL. The “Apoptosis evaluation (%), Q4 healthy cells” value with MDCK cells [5] is given as 84.850 ± 1.202%. Moreover, the “Apoptosis evaluation (%), Q4 healthy cells” value in data set [4] was found to be 77.90%.
Consider `CCCCCCCCCCCCCCCCCC[N+](C)(C)CCCCCCCCCCCC[N+](C)(C)CCCCCCCCCCCCCCCCCC.[Br-].[Br-]` [GSJ, Dodecamethylene-1, 12-bis (N, N-dimethyl-N-octadecylammonium bromide)], for which the “CMC (critical micelle concentration)” value in data set [2] was found to be 0.0331. Also, in the data set with MDCK cells [3], the CC50 worked out at 48.6 ± 0.0 µg/mL and the “NCTC (EC50)” value was found to be 0.6 ± 0.2 µg/mL. In addition, the “Apoptosis evaluation (%), Q4 healthy cells” value in data set [4] was 68.75%.
For the compound `CCCCCCCCCCCCCCCCCC[N+](C)(C)Cc1ccc(C[N+](C)(C)CCCCCCCCCCCCCCCCCC)cc1.[Br-].[Br-]` [GSK, 1,4-phenylene-bis(methylene) bis (N,N-dimethyl-N-octadecylammonium bromide)], the “CMC (critical micelle concentration)” value in data set [2] amounted to 0.29. Also, in the data set on MDCK cells [3], the CC50 is 1229.2 ± 0.0 µg/mL and the “NCTC (EC50)” value came to 307.3 ± 0.0 µg/mL.
As to `CCC(CC)O[C@@H]1C=C(C(=O)O)C[C@H](N)[C@H]1NC(C)=O` [Ose, oseltamivir carboxylate, reference compound], in the data set with MDCK cells [3], the CC50 worked out at 788.5 ± 6.0 µg/mL (≈ 2770 µM) and the “NCTC (EC50)” value amounted to 394.2 ± 0.0 µg/mL. Besides, in data set [1], the “Log HA decrement (mean ± SD), Co-pen” value came out at 8 logs; the “Log HA decrement (mean ± SD), Post-pen” value was determined as 8 logs; the “Log HA decrement (mean ± SD), Pre-pen” value came out at 8 logs. The “Dilution to give HI +” value in data set [6] worked out at 1st.
